Measured values from publication PMC3696402 (Neuropharmacology, 2013).

How the values were obtained:
5HT2C receptors [1] = target: T1, 5HT2C receptors (Homo sapiens, UniProt P28335); test: PLC activation and [3H]-IP formation in HEK cells; assay type: cell-based; conditions: for EC50: read-out: 5HT2C EC50±SEM, [3H]-IP formation, 30 min incubation
T1 sequence (P28335 33-458): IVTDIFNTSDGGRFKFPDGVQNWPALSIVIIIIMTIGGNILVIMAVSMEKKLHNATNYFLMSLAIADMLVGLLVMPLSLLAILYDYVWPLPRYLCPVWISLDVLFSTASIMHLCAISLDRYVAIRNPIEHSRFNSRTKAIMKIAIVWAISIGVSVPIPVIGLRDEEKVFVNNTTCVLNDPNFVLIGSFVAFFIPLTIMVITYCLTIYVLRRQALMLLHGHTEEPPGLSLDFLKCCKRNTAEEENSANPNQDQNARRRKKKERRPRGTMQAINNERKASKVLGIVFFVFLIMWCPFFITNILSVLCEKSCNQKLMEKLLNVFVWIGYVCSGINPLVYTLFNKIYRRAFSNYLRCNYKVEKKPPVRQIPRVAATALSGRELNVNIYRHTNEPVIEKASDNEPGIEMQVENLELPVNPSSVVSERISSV

5HT2A receptors [2] = target: T2, 5HT2A receptors (Homo sapiens, UniProt P28223); test: PLC activation and [3H]-IP formation in HEK cells; assay type: cell-based; conditions: for 5HT2A Function (activation of PLC/IP formation): at 10 μM
[3] = target: adenosine, adrenergic, benzodiazepine, cholinergic, dopamine, GABAA, histamine H2, H3, H4, NMDA/PCP, opiate, and serotonin 5-HT1A, 5-HT1B, receptors; test: Preliminary off-target binding studies; conditions: read-out: Ki (off-target receptors), comparatively low (Ki > 0.5 μM) or very low (Ki > 1 μM) affinity, initial results, PDSP 2012
C57Bl/6J male mice [4] = test: Locomotor activity; assay type: in vivo
C57Bl/6J male mice [5] = test: DOI-elicited head-twitch response; assay type: in vivo; conditions: for DOI-elicited HTR (responses) after pretreatment: 30 mg/kg i.p. pretreatment before 1 mg/kg (−)-DOI; for DOI-elicited HTRs after oral administration: 30 mg/kg oral (gavage) 20 min before (−)-DOI 1.0 mg/kg; for ED50 value (±95% CL), 50% attenuation of the DOI-elicited response: i.p. pretreatment before 1 mg/kg (−)-DOI; for Number of head-twitches: 10-min session
In short: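 Male C57Bl/6J mice (Jackson, pair-housed, ~8 weeks old on arrival, ≥1 week acclimation), tested mid-light phase after 30 min room habituation. Test compound or saline (sterile saline, 0.01 ml/g) given i.p. 10 min, or orally by gavage 20 min, before (−)-DOI (0.1–1.0 mg/kg) or saline. Ten min after DOI, head twitches counted over 10 min by a blind observer. ED50 reported with 95% CL.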

5HT2A receptors [6] = target: T2, 5HT2A receptors; test: Radioreceptor competition binding, [3H]-ketanserin, HEK membranes; conditions: read-out: 5HT2A Ki ± SEM; [3H]-ketanserin 2.0 nM, 1.0 h at 37°C
In short: (§1)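 HEK-293 cells transiently transfected (Lipofectamine 2000, 24–48 h) with human receptor cDNA (5HT2C: unedited INI isoform). Membranes in 50 mM Tris, 10 mM MgCl2, 0.1 mM EDTA; 3–5 μg protein per well. Nonspecific binding defined with 10 μM mianserin. Separated by GF/B filtration with five 50 mM Tris-HCl washes, then scintillation counting. Triplicates, at least 3 experiments; IC50 converted to Ki by Cheng–Prusoff.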

5HT2C receptors [7] = target: T1, 5HT2C receptors; test: Radioreceptor competition binding, [3H]-mesulergine, HEK membranes; conditions: read-out: 5HT2C Ki ± SEM; [3H]-mesulergine 1.4 nM, 1.0 h at 37°C
In short: as §1

C57Bl/6J male mice [8] = test: Palatable meal eating; assay type: in vivo; conditions: for Eating (pellets consumed) as % of baseline levels: 24 mg/kg i.p. 15 min before 30-min access to Crunchies; for ED50 value (±95% CL), 50% attenuation of consumption: i.p. 15 min before 30-min access to Crunchies
In short: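 Singly housed male C57Bl/6J mice (Harlan) with chow and water ad lib. In home cages, 10 sweet pellets (~190 mg, 3.5 kcal/g) were offered five days/week, with access tapered to 30 min/day. After ~2 weeks of stable intake, test compound was given i.p. (2 ml/kg, sterile saline) 15 min before access. Pellets eaten were counted. ED50 reported with 95% CL.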

5HT2B receptors [9] = target: T3, 5HT2B receptors (Homo sapiens, UniProt P41595); test: PLC activation and [3H]-IP formation in HEK cells; assay type: cell-based; conditions: at 10 μM
5HT2B receptors [10] = target: T3, 5HT2B receptors; test: Radioreceptor competition binding, [3H]-mesulergine, HEK membranes; conditions: read-out: 5HT2B Ki ± SEM; [3H]-mesulergine 1.95 nM, 1.0 h at 37°C
In short: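 Membranes came from HEK-293 cells transfected with 24 μg human 5HT2B cDNA (Lipofectamine 2000, 24–48 h) and collected in 50 mM Tris, 10 mM MgCl2, 0.1 mM EDTA. […] Nonspecific binding: 10 μM mianserin. Filtered on GF/B, washed five times with Tris-HCl, scintillation counted. Triplicates, ≥3 experiments.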

histamine H1 GPCRs = conditions: previous studies; ref Bucholtz et al., 2009; cited from earlier work
[11] = 3 mg/kg i.p. with DOI (1 mg/kg)
[12] = 10 mg/kg i.p. with DOI (1 mg/kg)
[13] = 10 mg/kg i.p. with saline (no DOI)
[14] = 30 mg/kg i.p. with DOI (1 mg/kg)
[15] = 30 mg/kg i.p. with saline (no DOI)
[16] = 30 mg/kg oral pretreatment before 1.0 mg/kg DOI

T3 sequence (P41595 whole entry): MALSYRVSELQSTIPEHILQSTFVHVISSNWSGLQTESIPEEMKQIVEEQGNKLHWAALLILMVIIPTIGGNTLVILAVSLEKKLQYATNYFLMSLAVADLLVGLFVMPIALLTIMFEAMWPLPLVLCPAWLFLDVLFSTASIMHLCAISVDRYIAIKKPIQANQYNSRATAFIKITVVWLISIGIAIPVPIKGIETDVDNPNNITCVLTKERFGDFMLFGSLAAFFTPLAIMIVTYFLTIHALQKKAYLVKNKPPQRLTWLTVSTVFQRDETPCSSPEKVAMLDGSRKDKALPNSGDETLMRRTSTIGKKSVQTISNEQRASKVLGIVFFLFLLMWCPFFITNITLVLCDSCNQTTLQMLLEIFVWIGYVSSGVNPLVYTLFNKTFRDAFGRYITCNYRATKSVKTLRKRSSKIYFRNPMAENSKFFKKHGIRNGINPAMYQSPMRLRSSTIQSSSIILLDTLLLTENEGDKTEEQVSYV
T2 sequence (P28223 whole entry): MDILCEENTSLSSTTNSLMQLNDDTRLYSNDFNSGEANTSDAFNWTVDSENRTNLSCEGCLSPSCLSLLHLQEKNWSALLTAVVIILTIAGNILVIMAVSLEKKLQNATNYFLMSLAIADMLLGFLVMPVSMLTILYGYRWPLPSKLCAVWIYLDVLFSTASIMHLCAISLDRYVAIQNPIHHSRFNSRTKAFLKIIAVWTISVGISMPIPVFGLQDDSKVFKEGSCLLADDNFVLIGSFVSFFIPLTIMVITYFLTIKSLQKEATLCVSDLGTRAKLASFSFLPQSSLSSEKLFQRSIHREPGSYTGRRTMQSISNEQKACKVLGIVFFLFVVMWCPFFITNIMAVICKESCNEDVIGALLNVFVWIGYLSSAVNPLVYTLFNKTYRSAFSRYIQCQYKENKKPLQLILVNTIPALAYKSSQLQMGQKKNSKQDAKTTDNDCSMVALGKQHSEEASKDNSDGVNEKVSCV

CN(C)[C@@H]1Cc2ccccc2[C@@H](c2ccc(Cl)cc2)C1 (stereo in doubt) [(−)-p-Cl-PAT, (−)-(2S, 4R)-trans-4-(4′-chlorophenyl)-N,N-dimethyl-2-aminotetralin]
Function at the 5HT2C receptor (efficacy compared to 5HT) (5HT2C receptors [1]): partial agonists | EC50 (5HT2C receptors [1]): 1.65 ± 0.149 µM | 5HT2A Function (activation of PLC/IP formation) (5HT2A receptors [2]): No Activation ^1 | Ki [3]: > 0.5 µM | Distance travelled (mean ± s.e.m.) (C57Bl/6J male mice [4]; [11]): 3386 ± 150 cm | Distance travelled (mean ± s.e.m.) (C57Bl/6J male mice [4]; [12]): 3064 ± 309 cm | Distance travelled (mean ± s.e.m.) (C57Bl/6J male mice [4]; [13]): 3097 ± 937 cm | Distance travelled (mean ± s.e.m.) (C57Bl/6J male mice [4]; [14]): 1889 ± 191 cm | Distance travelled (mean ± s.e.m.) (C57Bl/6J male mice [4]; [15]): 1994 ± 165 cm | Distance travelled (mean ± s.e.m.) (C57Bl/6J male mice [4]; [16]): 1944 ± 654 cm | DOI-elicited HTR (responses) after pretreatment (C57Bl/6J male mice [5]): 13 | DOI-elicited HTRs after oral administration (C57Bl/6J male mice [5]): 18.25 | ED50 value (±95% CL), 50% attenuation of the DOI-elicited response (C57Bl/6J male mice [5]): 20.1 (14.0–28.8) mg/kg | Ki (5HT2A receptors [6]): 0.24 ± 0.032 µM | Ki (5HT2C receptors [7]): 0.13 ± 0.016 µM | Eating (pellets consumed) as % of baseline levels (C57Bl/6J male mice [8]): 36.4% | ED50 value (±95% CL), 50% attenuation of consumption (C57Bl/6J male mice [8]): 21.3 (18.5–24.4) mg/kg | 5HT2B Function (activation of PLC/IP formation) (5HT2B receptors [9]): No Activation ^1 | Ki (5HT2B receptors [10]): 0.3 ± 0.03 µM

COc1cc(CC(C)N)c(OC)cc1I.Cl (single isomer, unassigned; (-)) [(−)-DOI, (−)-2,5-dimethoxy-4-iodoamphetamine hydrochloride, reference compound]
Distance travelled (mean ± s.e.m.) (C57Bl/6J male mice [4]; saline pretreatment, (−)-DOI 0.1 mg/kg): 2829 ± 481 cm | Distance travelled (mean ± s.e.m.) (C57Bl/6J male mice [4]; saline pretreatment, (−)-DOI 0.3 mg/kg): 2804 ± 353 cm | Distance travelled (mean ± s.e.m.) (C57Bl/6J male mice [4]; saline pretreatment, (−)-DOI 1.0 mg/kg): 3626 ± 392 cm | Number of head-twitches (C57Bl/6J male mice [5]; 0.1 mg/kg (−)-DOI preceded by a saline injection): 6 | Number of head-twitches (C57Bl/6J male mice [5]; 0.3 mg/kg (−)-DOI preceded by a saline injection): 22 | Number of head-twitches (C57Bl/6J male mice [5]; 1.0 mg/kg (−)-DOI preceded by a saline injection): 45 | Number of HTRs (C57Bl/6J male mice [5]; (−)-DOI 1.0 mg/kg following oral saline administration): 37.5

CN(C)[C@@H]1Cc2ccccc2[C@@H](c2ccccc2)C1 (relative stereo) [(−)-trans-PAT, (−)-(2S, 4R)-trans-4-phenyl-N,N-dimethyl-2-aminotetralin, reference compound]
Affinity at histamine H1 GPCRs (histamine H1 GPCRs): high affinity

CN(C)[C@H]1Cc2ccccc2[C@H](c2ccc(Cl)cc2)C1 (stereo in doubt) [(+)-p-Cl-PAT, (+)-(2R, 4S)-trans-4-(4′-chlorophenyl)-N,N-dimethyl-2-aminotetralin]
Function at the 5HT2C receptor (efficacy compared to 5HT) (5HT2C receptors [1]): partial agonists | Potency at 5HT2C relative to (−)-p-Cl-PAT (5HT2C receptors [1]; ratio of EC50 values): about 12 times | EC50 (5HT2C receptors [1]): 0.14 ± 0.02 µM | pA2 (competitive antagonism of 5HT activation of 5HT2A-mediated [3H]-IP formation) (5HT2A receptors [2]; Schild analysis versus 5HT): 6.21 ± 0.55 | 5HT2A Function (activation of PLC/IP formation) (5HT2A receptors [2]): No Activation | Ki [3]: > 0.5 µM | Distance travelled (mean ± s.e.m.) (C57Bl/6J male mice [4]; [11]): 3523 ± 518 cm | Distance travelled (mean ± s.e.m.) (C57Bl/6J male mice [4]; 3 mg/kg i.p. with saline (no DOI)): 2216 ± 98 cm | Distance travelled (mean ± s.e.m.) (C57Bl/6J male mice [4]; [12]): 2557 ± 99 cm | Distance travelled (mean ± s.e.m.) (C57Bl/6J male mice [4]; [13]): 2142 ± 124 cm | Distance travelled (mean ± s.e.m.) (C57Bl/6J male mice [4]; [14]): 1329 ± 434 cm | Distance travelled (mean ± s.e.m.) (C57Bl/6J male mice [4]; [15]): 870 ± 502 cm | Distance travelled (mean ± s.e.m.) (C57Bl/6J male mice [4]; [16]): 1586 ± 398 cm | DOI-elicited HTR (responses) after pretreatment (C57Bl/6J male mice [5]): 3.3 | DOI-elicited HTRs after oral administration (C57Bl/6J male mice [5]): 8.5 | ED50 value (±95% CL), 50% attenuation of the DOI-elicited response (C57Bl/6J male mice [5]): 8.2 (5.4–12.4) mg/kg | Ki (5HT2A receptors [6]): 0.042 ± 0.006 µM | Ki (5HT2C receptors [7]): 0.045 ± 0.007 µM | Eating (pellets consumed) as % of baseline levels (C57Bl/6J male mice [8]): 15.9% | ED50 value (±95% CL), 50% attenuation of consumption (C57Bl/6J male mice [8]): 14.8 (11.8–18.7) mg/kg | 5HT2B Function (activation of PLC/IP formation) (5HT2B receptors [9]): No Activation ^1 | Ki (5HT2B receptors [10]): 0.08 ± 0.01 µM

CN(C)[C@H]1Cc2ccccc2[C@H](c2ccc(Cl)cc2)C1 (stereo in doubt) [(±) p-Cl-PAT, racemic trans-4-(4′-chlorophenyl)-N,N-dimethyl-2-aminotetralin]
Distance travelled (mean ± s.e.m.) (C57Bl/6J male mice [4]; [16]): 1662 ± 468 cm | DOI-elicited HTRs after oral administration (C57Bl/6J male mice [5]): 13.25 | Affinity at histamine H1 GPCRs (histamine H1 GPCRs): high affinity
